Screening data (PubChem)
Diaphorase act: counter-screen for diaphorase-based assays: diaphorase activators and chemical reducers | Diaphorase/resazurin coupled assay, resorufin fluorescence, 16 min; hits give high values; 1 = vehicle wells, 0 = NADH-free wells | activation factor at 20 µM | 0.005% of 190,000 active;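 active = diaphorase activity raised at least twofold by the compound at 20 µM; inactive = activation factor below 2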
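Assay system: bacterial diaphorase enzyme (C. kluyveri) / Input: enzyme 0.07 U/mL final / Medium: 50 mM HEPES pH 7.4 with 4.542 mM MgCl2, 0.005% Tween 20 / Doses: single compound dose of 20 µM, 1% DMSO final / Incubation: 16 min enzyme reaction, ambient temperature / Signal: fluorescence, excitation 544 nm and emission 590 nm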
WT yeast gro inh: growth inhibition of WT yeast, mitochondrial fusion screen; mitochondrial fusion phenotypic screen, WT strain; inhibition, % at 10 µM; 2.1% of 190,000 active; AID 1362; in the data active = inhibition above about 58%; tested in S. cerevisiae
G6PDH counter: inhibits Leuconostoc G6PDH, flagging false hits in G6PDH-based assays. inhibition, % at 5 µM. 0.12% of 200,000 active. Purified L. mesenteroides G6PDH, diaphorase/resazurin coupled fluorescence, 45 min
Diaphorase inh: inhibits diaphorase or chemically oxidizes, flagging diaphorase assay artifacts | diaphorase resazurin-to-resorufin fluorescence, NADH, 16 min; bacterial (C. kluyveri) enzyme, not human | 0.69% of 190,000 active | inhibition, % at 20 µM;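 active = primary screen inhibition at 20 µM above a set limit, cut at about 50% in these data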;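 note: plate controls were DMSO with full reaction for no effect and wells lacking NADH for full effect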
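material = Clostridium kluyveri diaphorase enzyme | amount = 0.14 U/mL diaphorase, enzyme working solution | schedule = incubation 16 min, room temperature | detection = fluorescence of resorufin formed from resazurin, Ex 544/Em 590 nm | benchmarks = positive control minus NADH, DMSO neutral control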
Lmaj promast: Leishmania major promastigote growth inhibition | Leishmania major promastigotes, resazurin fluorescence viability | inhibition, % at 10 µM | 9% of 200,000 active;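 note: promastigotes grown with compound for 44 hours at 28 °C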
Numbers without * were called inactive. Rows were chosen to be rich in hits. Some 11% of all compounds tested hit in one or more screens of this group. Cut-off read from the data, not from the text of the source, unless noted: active = inhibition above about 50%; inactive = the rest.

For COc1ccc(N2CCN(C(=O)c3c(-c4ccccc4)noc3C)CC2)cc1 the results were Diaphorase act 0.9, WT yeast gro inh 11, G6PDH counter -1, Diaphorase inh 10 and Lmaj promast -2.
For CCOc1cccc(OCCOCCN(C)Cc2ccccc2)c1 the results were Diaphorase act 0.9, WT yeast gro inh 1, G6PDH counter 9, Diaphorase inh 10 and Lmaj promast 79*.
For CC1CN(CCCOc2ccccc2[N+](=O)[O-])CC(C)O1 (centres undefined) the results were Diaphorase act 0.9, WT yeast gro inh 1, G6PDH counter 6, Diaphorase inh 9 and Lmaj promast 90*.
For Cc1cccc(NC(=O)C2CCN(S(=O)(=O)c3cccc4cccnc34)CC2)n1 the results were Diaphorase act 0.8, WT yeast gro inh 0, G6PDH counter 15, Diaphorase inh 19 and Lmaj promast 2.
`CC(=O)N(CCCc1ccc(C(C)(C)C)cc1)CCCN(C)C` gave Diaphorase act 1, WT yeast gro inh 6, G6PDH counter 3, Diaphorase inh 4 and Lmaj promast 99*.
`C=CCSc1nc2ccsc2c(=O)n1-c1cccnc1` gave Diaphorase act 0.9, WT yeast gro inh -8, G6PDH counter 2, Diaphorase inh 9 and Lmaj promast 6.
`O=C(O)CC/C(=N/NC(=O)c1cn(-c2ccccc2)nc1-c1ccccc1)C(=O)O` gave Diaphorase act 0.6, WT yeast gro inh -4, G6PDH counter 3, Diaphorase inh 35 and Lmaj promast -3.
`O=C(COC(=O)c1cc(Br)ccc1Cl)NC(=O)NCc1ccccc1` gave Diaphorase act 0.9, WT yeast gro inh -9, G6PDH counter -1, Diaphorase inh 14 and Lmaj promast 10.
Cn1c(=O)oc2cc(S(=O)(=O)NC3CCN(Cc4ccccc4)CC3)ccc21 was read as Diaphorase act 0.9, WT yeast gro inh 6, G6PDH counter 7, Diaphorase inh 6 and Lmaj promast 50*.
Screening CC(C)C(Nc1ccc(S(=O)(=O)N2CCOCC2)cc1[N+](=O)[O-])C(=O)O (centres undefined) returned Diaphorase act 1, WT yeast gro inh -17, G6PDH counter 0, Diaphorase inh 4 and Lmaj promast -3.
For CC(C)COC(=O)c1cccc2c1-c1ccccc1/C2=N\O the results were Diaphorase act 0.7, WT yeast gro inh 62*, G6PDH counter 2, Diaphorase inh 28 and Lmaj promast 6.
COc1ccc2[nH]c(CN3CCC(CO)(CCOc4ccccc4)CC3)c(C)c2c1 was read as Diaphorase act 0.9, WT yeast gro inh 19, G6PDH counter 12, Diaphorase inh 12 and Lmaj promast 88*.
`Cc1ccc(/C=C/C(=O)c2nc3ccccc3[nH]2)cc1` gave Diaphorase act 0.9, WT yeast gro inh 0, G6PDH counter 4, Diaphorase inh 6 and Lmaj promast 98*.
O=C(O)c1ccc(N/N=C/c2ccc(OC(=O)c3ccccc3Cl)cc2)cc1 was read as Diaphorase act 0.8, WT yeast gro inh -11, G6PDH counter -10, Diaphorase inh 21 and Lmaj promast -20.
For C=CCn1c(=NC(=O)C2CC2)sc2cc(NC(C)=O)ccc21 the results were Diaphorase act 0.8, WT yeast gro inh 11, G6PDH counter 8, Diaphorase inh 16 and Lmaj promast 2.
Screening Oc1ccc(/C=N/N(Cc2ccccc2)c2ccccc2)c(O)c1O returned Diaphorase act 0.1, WT yeast gro inh 9, G6PDH counter 8, Diaphorase inh 87* and Lmaj promast -9.
COc1ccc(N(CC(O)Cn2c3ccccc3c3ccccc32)S(=O)(=O)c2ccccc2)cc1 (centres undefined) was read as Diaphorase act 0.8, WT yeast gro inh 29, G6PDH counter 5, Diaphorase inh 17 and Lmaj promast 30.
`Cn1c(-c2ccc3c(c2)OCO3)cnc1NCc1ccccc1` gave Diaphorase act 0.8, WT yeast gro inh -11, G6PDH counter 0, Diaphorase inh 18 and Lmaj promast 63*.
`COc1cccc(CC(=O)Nc2ccc3nc(C)sc3c2)c1` gave Diaphorase act 0.9, WT yeast gro inh 64*, G6PDH counter 10, Diaphorase inh 12 and Lmaj promast 45.
Screening O=S(=O)(Nc1ccc(-c2csc(-c3ccccc3)n2)cc1)c1ccc(F)cc1 returned Diaphorase act 0.7, WT yeast gro inh 92*, G6PDH counter -23, Diaphorase inh 26 and Lmaj promast 5.
Screening CC(C)CCN1CCN(Cc2cccc(C(F)(F)F)c2)CC1CCO (centres undefined) returned Diaphorase act 0.8, WT yeast gro inh 0, G6PDH counter 15, Diaphorase inh 16 and Lmaj promast 92*.
O=C(CCC1CCCC1)N1CCN(C2CCCC2)CC1 was read as Diaphorase act 0.9, WT yeast gro inh 8, G6PDH counter 0, Diaphorase inh 6 and Lmaj promast 94*.
`CC(Nc1cc(N2CCNCC2)ccc1[N+](=O)[O-])c1ccccc1` (centres undefined) gave Diaphorase act 0.8, WT yeast gro inh 19, G6PDH counter 10, Diaphorase inh 17 and Lmaj promast 100*.
`CCC1=NN2C(=N)/C(=C\c3cccn3-c3cccc(Cl)c3)C(=O)N=C2S1` gave Diaphorase act 0.4, WT yeast gro inh 62*, G6PDH counter 0, Diaphorase inh 59* and Lmaj promast -15.
Screening C/C(=N/NC(=O)c1ccc(Cl)s1)c1ccc(NC(=O)COc2ccc(Cl)cc2)cc1 returned Diaphorase act 1, WT yeast gro inh 22, G6PDH counter -55, Diaphorase inh 3 and Lmaj promast -3.
For CC(C)C(=O)NCCc1nc2ccccc2n1CCCOc1ccc(Cl)cc1 the results were Diaphorase act 0.8, WT yeast gro inh 70*, G6PDH counter 1, Diaphorase inh 17 and Lmaj promast 9.
Screening CCc1ccc(/C=C2\SC(=S)N(CCC(=O)N3CCN(C)CC3)C2=O)cc1 returned Diaphorase act 1, WT yeast gro inh 8, G6PDH counter 0, Diaphorase inh -1 and Lmaj promast 99*.
For Cc1ccc(NC(=O)C2CC(=O)n3ncnc3N2)cc1C (centres undefined) the results were Diaphorase act 0.8, WT yeast gro inh 22, G6PDH counter 2, Diaphorase inh 19 and Lmaj promast -6.
For O=C(NC(=S)NCCO)c1sc2ccccc2c1Cl the results were Diaphorase act 0.9, WT yeast gro inh 5, G6PDH counter -1, Diaphorase inh 5 and Lmaj promast 63*.
For Cc1ccc(C(=O)C[n+]2cccc3ccccc32)cc1 the results were Diaphorase act 1, WT yeast gro inh 25, G6PDH counter -10, Diaphorase inh 0 and Lmaj promast 4.
